Assay outcomes from PubChem BioAssay.
Compounds with a hit are over-represented: about 2.1% of the library has one in this group of screens.
INS-1E GSIS act = GLuc luminescence reporter in INS-1E cells, primary screen for activators of glucose-dependent secretion of insulin; INS-1E GLuc reporter insulin secretion, 2-3 h; activation, % at 16.6 µM; actives 0.61% (n = 370,000);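 active = lowest replicate activation of at least 40%, so every replicate reaches that level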;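 note: 0% = median of neutral control wells and 100% = median of IBMX positive control wells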
PAX8 inh HTS = PAX8 transcriptional activity inhibition. AID 652154. RMG-I TPO-luciferase reporter, SteadyGlo, 24 h. actives 1.2% (n = 360,000). inhibition, % at 12.6 µM;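 active = mean replicate inhibition at least 60% with every replicate also reaching 60%; inconclusive = only one of the two criteria is met; inactive = mean below 60% and not all replicates reaching 60%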;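 note: luciferase light reporting Pax8 driven TPO promoter activity; plate controls were median of neutral control wells for no effect and mitoxantrone controls for full effect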
Xi reactivation = X-chromosome reactivation activator; XiGFP mouse fibroblasts, % GFP-positive cells imaging, 3 d; cells co-treated with 5-aza-dC sensitizer; scaled so ellipticine positive control = 100%; activation, % at 7.58 µM; actives 0.055% (n = 360,000); AID 743238;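 active = mean normalized replicate activation at least 10% and every replicate at or above 10%; inconclusive = only one of the two criteria met; inactive = mean below 10% and not all replicates reach 10%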;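 note: 0% = median of on-plate neutral control wells and 100% = ellipticine 6 µM median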
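System: 68-5-11 XiGFP fibroblast line | Buffer or medium: DMEM containing 5-aza-dC | Compound: Single point | Times: Compounds 3 days, fix/stain 15 min at room temperature | Benchmarks: Positive control ellipticine, 6 µM final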
EWS-Fli inh = blocks EWS/Fli oncoprotein-driven transcription. actives 0.67% (n = 350,000). inhibition, % at 12.6 µM. AID 651661. A673 NR0B1-luciferase reporter, viability-normalised;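 active = mean inhibition of at least 50% after viability correction, with every replicate also passing that limit; inconclusive = mean reaches 50% but only one of two replicates passes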;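 note: firefly luciferase signal divided by Alamar Blue viability fluorescence both relative to DMSO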
PGC1a acetyl inh = modulators of PGC1a acetylation. U2OS PGC1a acetylation, AlphaScreen anti-acetyl-lysine; with virally co-expressed GCN5 acetyltransferase. inhibition, % at 15.6 µM. actives 0.17% (n = 350,000). AID 651687;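 active = every replicate shows inhibition of at least 40%; inconclusive = mean inhibition at least 40% but some replicate below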;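 note: 0% = neutral control wells and 100% = positive control wells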
MLL AF4-AF9 inh = inhibitors of human MLL-AF4/AF9 interaction | P42568 | AlphaScreen, biotin-AF4 peptide binding to FLAG-AF9 | inhibition, % at 10 µM | actives 0.47% (n = 350,000) | AID 651704;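 active = every replicate reaching a set inhibition limit, whatever the replicate mean, cut at about 25% in these data; inconclusive = mean inhibition reaches that limit but some replicates miss it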;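 note: 0% = plate neutral control median and 100% = total signal loss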
Target sequence (P42568 whole entry, looked up): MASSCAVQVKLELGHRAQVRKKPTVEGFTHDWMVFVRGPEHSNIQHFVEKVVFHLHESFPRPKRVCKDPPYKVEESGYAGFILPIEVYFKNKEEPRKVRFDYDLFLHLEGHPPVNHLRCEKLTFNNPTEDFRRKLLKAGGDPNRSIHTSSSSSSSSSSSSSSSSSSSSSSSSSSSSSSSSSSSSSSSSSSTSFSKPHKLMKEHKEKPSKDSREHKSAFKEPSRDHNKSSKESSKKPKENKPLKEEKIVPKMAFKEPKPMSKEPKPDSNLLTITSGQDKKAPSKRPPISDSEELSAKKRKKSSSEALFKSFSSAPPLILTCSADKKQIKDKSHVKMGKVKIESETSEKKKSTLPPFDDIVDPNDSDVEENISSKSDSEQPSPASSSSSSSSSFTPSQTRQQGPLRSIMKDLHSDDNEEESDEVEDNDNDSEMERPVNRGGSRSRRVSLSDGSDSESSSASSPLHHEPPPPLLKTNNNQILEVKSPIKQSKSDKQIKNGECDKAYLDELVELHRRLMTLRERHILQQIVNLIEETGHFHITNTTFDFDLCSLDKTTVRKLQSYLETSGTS
AlphaScreen intf = AlphaScreen signal interference counter-screen hit. AC50, µM (top dose mostly 12 µM), for inactives: top-dose activity change, negative = inhibition. shares compounds with MLL AF4-AF9 inh. signal luminescence. AID 720494. actives 45% (n = 530); cut-off not given, nearly all actives have AC50 up to about 14 µM
* hit, by the source's call; ? = inconclusive; nt = no result given; ! = not confirmed by another sample.

SMILES	INS-1E GSIS act	PAX8 inh HTS	Xi reactivation	EWS-Fli inh	PGC1a acetyl inh	MLL AF4-AF9 inh	AlphaScreen intf
CC(C)NC(=O)N1C[C@@H]2[C@H](c3ccccc31)[C@@H](CO)N2C(=O)c1ccccn1	10	-30	0	-4	-2	-1	nt
C[C@@H]1CN([C@H](C)CO)C(=O)c2cccc(NC(=O)C3CC3)c2O[C@H]1CN(C)S(=O)(=O)c1ccccc1	11	1	0	-8	nt	-2	nt
Cc1noc(C)c1S(=O)(=O)Nc1ccc2c(c1)C(=O)N([C@H](C)CO)C[C@@H](C)[C@H](CN(C)Cc1ccc(C(F)(F)F)cc1)OCCCC[C@@H](C)O2	-15	?	0	nt	5	3	nt
CCOC(=O)c1c(C)n(-c2ccc(C)cc2)c2ccc(OCC(O)CNCCCO)cc12 (centres undefined)	24	31	0	31	-13	27*	-19%
Cc1ccccc1C(=O)N1CCC(C(=O)N2CCN(c3ncccn3)CC2)CC1	19	-2	0	3	nt	-1	nt
CCn1c(O)c(/C=C2\C=NN=C2c2ccccc2)sc1=S	-5	8	0	-3	4	nt	nt
C[C@H]1CN([C@@H](C)CO)C(=O)c2cc(NS(=O)(=O)c3ccc(F)cc3)ccc2O[C@@H]1CN(C)C(=O)NC1CCCCC1	8	-8	0	-6	3	-3	nt
CN(C)CCNC(=O)c1cccc(-c2cc(NC=O)c3ncc(-c4cccc(C(F)(F)F)c4)n3c2)c1	124*	57	1	30	4	36*	-33%
COc1ccccc1-c1ccc2c(c1)O[C@H](CN(C)S(=O)(=O)c1ccc(F)cc1)[C@H](C)CN([C@@H](C)CO)S2(=O)=O	-1	28	-1	-4	-2	0	nt
CNC[C@@H]1Oc2ncc(C#CC3CCCCC3)cc2C(=O)N([C@@H](C)CO)C[C@@H]1C	0	-17	0	-13	-22	nt	nt
COc1ccc(NC(=O)Nc2ccc3c(c2)C(=O)N([C@H](C)CO)C[C@@H](C)[C@@H](CN(C)C(=O)CCC(F)(F)F)OCCCC[C@H](C)O3)cc1	5	11	-1	-5	-2	-1	nt
COc1ccccc1CNC(=O)C[C@H]1CC[C@H]2[C@@H](COC[C@@H](O)CN2C(=O)Nc2ccc(F)cc2)O1	-9	-1	0	-5	5	2	nt
CC(OC(=O)Cn1[nH]c(=O)c2ccccc2c1=O)C(=O)Nc1ccc(F)cc1Cl (centres undefined)	37	34	0	-2	8	-7	nt
CC(C)C[C@@H](C(=O)NC1CCN(Cc2ccccc2)CC1)N1C(=O)N2CCc3c([nH]c4ccccc34)[C@@]2(C)C1=O	-32	nt	nt	27	1	37*	-2%
COCC(=O)Nc1ccc2c(c1)C(=O)N(C)C[C@@H](OC)[C@@H](C)CN(Cc1ccccn1)[C@@H](C)CO2	11	nt	0	4	8	-14	nt
CN1CCN(C(c2ccc(C(F)(F)F)cc2)c2cc(Cl)c3cccnc3c2O)CC1 (centres undefined)	-12	?	1	42	nt	81*	2.1µM*
O=C(Nc1cccc(F)c1)N1C[C@@H]2N[C@H](C1)C2c1ccc(-c2cncnc2)cc1 (some centres undefined)	14	9	0	23	10	nt	nt
NCCCC[C@@H]1NC(=O)c2cc([N+](=O)[O-])cc(F)c2NCCCC[C@@H](C(N)=O)NC(=O)CNC1=O	8	0	0	5	-16	42*	-26%
COc1cccc(-c2sc3ccccc3c2-c2ccc(OCCN(C)C)cc2)c1	250	?	0	11	10	29*	0%
COC(=O)C1=CC(C(=O)c2cccs2)=NN(c2ccc(OC)cc2)C1C(=O)OC (centres undefined)	0	10	0	3	nt	32*	-25%
N#C/C(N=Nc1ccccc1O)=N\Nc1ccccc1O	9	27	0	-22	-6	34*	8.5µM*
Cc1noc(C)c1NC(=O)N(C)C[C@H]1Oc2ccc(NS(=O)(=O)c3cn(C)cn3)cc2CC(=O)N([C@@H](C)CO)C[C@H]1C	15	-16	-1	1	3	0	nt
CC(=Nc1ccc(C)cc1C)c1sc2ccccc2c1O	5	-120	0	-12	nt	32*	-23%
CCN(CC)c1ccc(N=Cc2ccc([N+](=O)[O-])o2)cc1	nt	-4	3	2	nt	46*	-25%
Cc1ccc2ccc(C(Nc3cccc(C(F)(F)F)c3)c3cccnc3)c(O)c2n1 (centres undefined)	10	-1	-1	9	nt	33*	-17%
SMILES	INS-1E GSIS act	PAX8 inh HTS	Xi reactivation	EWS-Fli inh	PGC1a acetyl inh	MLL AF4-AF9 inh	AlphaScreen intf
COc1ccc(N=C2S/C(=C\c3ccc(Cl)c([N+](=O)[O-])c3)C(=O)N2CCN(C)C)cc1	-24	6	1	64*	-28	26*	6.7µM*
COc1ccc(N=C2C(=O)Nc3ccccc32)cc1	10	nt	nt	nt	nt	nt	nt
CCCCc1[nH]c(=O)c(C#N)c2c1CSC(C)(C)C2	29	nt	nt	nt	nt	nt	nt
O=C(C[C@@H]1C[C@H]2c3cc(NC(=O)C4CCOCC4)ccc3O[C@H]2[C@H](CO)O1)NCc1ccccc1F	-9	6	0	1	-7	-2	nt
C(#Cc1ccccc1)C[N+]1(CC#Cc2ccccc2)CCCCC1	-9	38	0	17	-1	-3	nt
Cc1ccc(CN2CCC(CNC(=O)Nc3ccccc3F)CC2)cc1	-9	4	0	0	5	5	nt
CC1=C(C(=O)N2CCCCCC2)CC(CC(=O)NCCCN(C)C)C(=O)N1CCCN1CCCC1=O (centres undefined)	7	3	0	0	nt	0	nt
COc1ccc(NC2=C(NCCO)C(=O)c3ccccc3C2=O)cc1	-6	-39	0	0	nt	56*	14µM*
COc1cc(/C=N/NC(=O)CNC(=O)c2ccncc2)ccc1O	12	13	0	nt	-3	-2	nt
C#CCOCCOCCOCCNc1nc(N2CCN(C(=O)[C@H]([C@@H](C)CC)n3cc(CCCN=C(N)N)nn3)CC2)nc(N2CCN(C(=O)[C@H](CCCCN)n3cc(CCCC)nn3)CC2)n1	nt	5	0	-1	-8	29*	-11%
CCOC(=O)COc1nc2ccc(Br)cc2c(-c2ccccc2)c1C(C)=O	8	13	0	8	0	-1	nt
COc1cccc(NC2=C(NCCO)C(=O)c3ccccc3C2=O)c1	1	16	0	1	nt	38*	14µM*
COc1cc(O)c(C(CCN2CCN(c3ccccc3)CC2)c2ccc(N(C)C)cc2)c(OC)c1 (centres undefined)	nt	6	0	1	nt	50*	-23%
COCC(=O)N(C)C[C@@H]1Oc2cc(C#CCC3CCCC3)ccc2S(=O)(=O)N([C@H](C)CO)C[C@@H]1C	-15	5	0	2	-3	6	nt
Cc1ccnc(NC(c2cccnc2)c2ccc3cccnc3c2O)c1 (centres undefined)	1	0	0	25	2	82*	1.5µM*
